Results: ChEMBL document CHEMBL1138356, “Design and synthesis of human immunodeficiency virus entry inhibitors: sulfonamide as an isostere for the alpha-ketoamide group” (J Med Chem, 2007)

Columns and labels:
[1] = tested on: Human immunodeficiency virus 1; experiment: Antiviral activity against HIV1 pseudovirus in U87 cells expressing CD4 and CCR5 after 72 hrs by M33 pseudotyped assay; type: functional, organism-based, U-87MG ATCC; details: Human immunodeficiency virus 1, U-87 MG
Method in brief: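 M33 pseudotyped viral attachment assay giving IC50 values. Specificity for HIV was judged by counter-screening against AMLV-pseudotyped virus at concentrations above 100× the M33 IC50.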

[2] = Cytotoxicity against human U87 cells expressing CD4 and CXCR4; type: cell-based, U-87MG ATCC

IC50 [1] [µM] | Structure (SMILES) | CC50 [2] [µM]
0.86 | Cc1cn(-c2nccc3c(S(=O)(=O)N4CCN(C(=O)c5ccccc5)CC4C)c[nH]c23)nn1 (racemic) | > 40
4.6 | CC1CN(C(=O)c2ccc3[nH]ccc3c2)CCN1S(=O)(=O)c1c[nH]c2ncccc12 (racemic) | > 40
0.2 | C[C@@H]1CN(C(=O)c2ccccc2)CCN1S(=O)(=O)c1c[nH]c2c(-n3nccn3)ccc(F)c12 | > 40
1.9 | Cc1csc(C(=O)N2CCN(S(=O)(=O)c3c[nH]c4ncccc34)[C@H](C)C2)c1 | > 40
9.1 | C[C@@H]1CN(C(=O)c2cnccn2)CCN1S(=O)(=O)c1c[nH]c2ncccc12 | > 40
0.24 | Cc1ncn(-c2nccc3c(S(=O)(=O)N4CCN(C(=O)c5ccccc5)CC4C)c[nH]c23)n1 (racemic) | > 40
0.58 | COCc1cn(-c2ncc(F)c3c(S(=O)(=O)N4CCN(C(=O)c5ccccc5)CC4C)c[nH]c23)nn1 (racemic) | > 40
12.6 | CC1CN(C(=O)c2ccc3scnc3c2)CCN1S(=O)(=O)c1c[nH]c2ncccc12 (racemic) | > 40
8.4 | C[C@@H]1CN(C(=O)c2cccc(Cl)c2)CCN1S(=O)(=O)c1c[nH]c2ncccc12 | > 40
0.64 | CC1CN(C(=O)c2ccccc2)CCN1S(=O)(=O)c1c[nH]c2c(-c3cccnc3)nccc12 (racemic) | > 40
4.2 | COc1cccc2[nH]cc(S(=O)(=O)N3CCN(C(=O)c4ccccc4)C[C@H]3C)c12 | > 40
0.036 | C[C@@H]1CN(C(=O)c2ccccc2)CCN1S(=O)(=O)c1c[nH]c2c(-n3ccnc3)ncc(F)c12 | > 40
0.86 | C[C@@H]1CN(C(=O)c2ccccc2)CCN1S(=O)(=O)c1c[nH]c2ncccc12 | > 40
0.2 | CC1CN(C(=O)c2ccccc2)CCN1S(=O)(=O)c1c[nH]c2c(-n3cncn3)nccc12 (racemic) | > 40
3.6 | C[C@@H]1CN(C(=O)c2ccccc2)CCN1S(=O)(=O)c1c[nH]c2ccc(F)cc12 | > 40
0.005 | COc1ncc(OC)c2c(C(=O)C(=O)N3CCN(C(=O)c4ccccc4)C[C@H]3C)c[nH]c12 | > 40
11 | CC1CN(C(=O)c2ccccc2)CCN1S(=O)(=O)c1c[nH]c2c(Cl)nccc12 (racemic) | > 40
0.08 | CC1CN(C(=O)c2ccccc2)CCN1S(=O)(=O)c1c[nH]c2c(-n3cncn3)ncc(F)c12 (racemic) | > 40
0.5 | CC1CN(C(=O)c2ccccc2)CCN1S(=O)(=O)c1c[nH]c2c(-c3nccs3)nccc12 (racemic) | > 40
2.3 | Cc1ccc(C(=O)N2CCN(S(=O)(=O)c3c[nH]c4ncccc34)[C@H](C)C2)s1 | > 40
10 | C[C@@H]1CN(C(=O)c2ccccc2)CCN1S(=O)(=O)c1c[nH]c2c(C#N)cc(F)cc12 | > 40
13 | C[C@@H]1CN(S(=O)(=O)c2c[nH]c3ncccc23)CCN1C(=O)c1ccccc1 | > 40

IC50 [1] [µM] | Structure (SMILES) | CC50 [2] [µM]
> 40 | COc1cc2c(S(=O)(=O)N3CCN(C(=O)c4ccccc4)CC3C)c[nH]c2cn1 (racemic) | > 40
5.4 | CC1CN(C(=O)c2cnc3ccccc3n2)CCN1S(=O)(=O)c1c[nH]c2ncccc12 (racemic) | > 40
0.52 | O=C(C(=O)N1CCN(C(=O)c2ccccc2)CC1)c1c[nH]c2ncccc12 | > 40
16 | CC[C@@H]1CN(C(=O)c2ccccc2)CCN1S(=O)(=O)c1c[nH]c2ncccc12 | > 40
0.42 | C[C@@H]1CN(C(=O)c2csc(Br)n2)CCN1S(=O)(=O)c1c[nH]c2ncccc12 | > 40
0.52 | C[C@@H]1CN(C(=O)c2csc(N)n2)CCN1S(=O)(=O)c1c[nH]c2ncccc12 | > 40
0.08 | C[C@@H]1CN(C(=O)c2ccccc2)CCN1S(=O)(=O)c1c[nH]c2c(-n3ccnc3)nccc12 | > 40
0.25 | C[C@@H]1CN(C(=O)c2ccccc2)CCN1S(=O)(=O)c1c[nH]c2c(-n3cc(CO)nn3)nccc12 | > 40
1.24 | CC1CN(C(=O)c2ccccc2)CCN1S(=O)(=O)c1c[nH]c2c(-c3ncon3)nccc12 (racemic) | > 40
9.2 | COc1cc2c(S(=O)(=O)N3CCN(C(=O)c4ccccc4)C[C@H]3C)c[nH]c2cn1 | > 40
> 20 | NC(=O)[C@H]1CN(C(=O)c2ccccc2)CCN1S(=O)(=O)c1c[nH]c2ncccc12 | > 40
0.007 | C[C@@H]1CN(C(=O)c2ccccc2)CCN1S(=O)(=O)c1c[nH]c2c(-n3ccnn3)ncc(F)c12 | > 40
0.15 | C[C@@H]1CN(C(=O)c2ccccc2)CCN1S(=O)(=O)c1c[nH]c2c(-n3ccnn3)ccc(F)c12 | > 40
1.1 | CC1CN(C(=O)c2ccccc2)CCN1S(=O)(=O)c1c[nH]c2c(-n3cc(CN(C)C)nn3)nccc12 (racemic) | > 40
0.027 | C[C@@H]1CN(C(=O)c2ccccc2)CCN1S(=O)(=O)c1c[nH]c2c(-n3ccnn3)nccc12 | > 40
> 40 | CC1CN(C(=O)c2ccccc2)CCN1S(=O)(=O)c1c[nH]c2c(Cl)nc(Cl)cc12 (racemic) | > 40
0.03 | C[C@@H]1CN(C(=O)c2ccccc2)CCN1C(=O)C(=O)c1c[nH]c2ncccc12 | > 40
0.3 | CC1CN(C(=O)c2ccccc2)CCN1S(=O)(=O)c1c[nH]c2c(-n3cccn3)nccc12 (racemic) | > 40
3.3 | C[C@@H]1CN(C(=O)c2ccccn2)CCN1S(=O)(=O)c1c[nH]c2ncccc12 | > 40
0.15 | C[C@@H]1CN(C(=O)c2ccccc2)CCN1S(=O)(=O)c1c[nH]c2c(-n3cncn3)nccc12 | > 40
0.5 | CC1CN(C(=O)c2ccccc2)CCN1S(=O)(=O)c1c[nH]c2c(-c3ccnc(N)n3)nccc12 (racemic) | > 40
> 20 | C[C@@H]1CN(C(=O)c2ccccc2)CCN1S(=O)(=O)c1c[nH]c2ccc(C#N)cc12 | > 40

IC50 [1] [µM] | Structure (SMILES) | CC50 [2] [µM]
4.7 | C[C@@H]1CN(C(=O)c2ccccc2)CCN1S(=O)(=O)c1c[nH]c2c(F)c(F)c(F)c(F)c12 | > 40
0.5 | C[C@@H]1CN(C(=O)c2ccccc2)CCN1S(=O)(=O)c1c[nH]c2c(-n3cncn3)ccc(F)c12 | > 40
0.2 | C[C@@H]1CN(C(=O)c2ccccc2)CCN1S(=O)(=O)c1c[nH]c2cccc(F)c12 | > 40
2.4 | C[C@@H]1CN(C(=O)c2ccn(C)n2)CCN1S(=O)(=O)c1c[nH]c2ncccc12 | > 40
4.6 | CC1CN(C(=O)c2cccs2)CCN1S(=O)(=O)c1c[nH]c2ncccc12 (racemic) | > 40
> 20 | CC1(C)CN(C(=O)c2ccccc2)CCN1S(=O)(=O)c1c[nH]c2ncccc12 | > 40
> 20 | C[C@H]1CN(C(=O)c2ccccc2)CCN1S(=O)(=O)c1c[nH]c2ncccc12 | > 40
> 20 | COC(=O)[C@@H]1CN(C(=O)c2ccccc2)CCN1S(=O)(=O)c1c[nH]c2ncccc12 | > 40
3 | C[C@@H]1CN(C(=O)c2cc3ccccc3o2)CCN1S(=O)(=O)c1c[nH]c2ncccc12 | > 40
0.14 | CC1CN(C(=O)c2ccccc2)CCN1S(=O)(=O)c1c[nH]c2c(-c3cc[nH]n3)nccc12 (racemic) | > 40
0.62 | C[C@@H]1CN(C(=O)c2ccccc2)CCN1S(=O)(=O)c1c[nH]c2c(-n3nccn3)ncc(F)c12 | > 40
12.4 | Cc1ccc(C(=O)N2CCN(S(=O)(=O)c3c[nH]c4ncccc34)C(C)C2)cc1 (racemic) | > 40
0.026 | COc1ncc(OC)c2c(C(=O)C(=O)N3CCN(C(=O)c4ccccc4)CC3)c[nH]c12 | > 40
0.43 | C[C@@H]1CN(C(=O)c2ccccc2)CCN1S(=O)(=O)c1c[nH]c2ccccc12 | > 40
> 20 | C[C@H]1CN(S(=O)(=O)c2c[nH]c3ncccc23)CCN1C(=O)c1ccccc1 | > 40
0.16 | CC1CN(C(=O)c2ccccc2)CCN1S(=O)(=O)c1c[nH]c2c(-n3ccnc3)nccc12 (racemic) | > 40
0.37 | C[C@@H]1CN(C(=O)c2ccccc2)CCN1S(=O)(=O)c1c[nH]c2c(F)ccc(F)c12 | > 40
10 | CC1CN(C(=O)c2ccc3occc3c2)CCN1S(=O)(=O)c1c[nH]c2ncccc12 (racemic) | > 40
0.24 | C[C@@H]1CN(C(=O)c2ccccc2)CCN1S(=O)(=O)c1c[nH]c2c(-n3cc(CF)nn3)nccc12 | > 40
22 | O=C(c1ccccc1)N1CCN(S(=O)(=O)c2c[nH]c3ncccc23)CC1 | > 40
> 20 | NC(=O)[C@@H]1CN(C(=O)c2ccccc2)CCN1S(=O)(=O)c1c[nH]c2ncccc12 | > 40
